Screening results: PubChem BioAssay, several laboratories
ERa coact pot: enhances coactivator binding to human estrogen receptor alpha; P03372; AID 639; 1.3% of 86,000 active; coactivator binding (% of control), % at 25.6 µM; TR-FRET ERalpha-LBD/SRC-Cy5 coactivator binding, 2 h; 100 = basal binding, no effect; in the data active = activity above about 200%;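 also: binding measured in presence of low estradiol as agonist stimulus; 0% = peptide alone without receptor and 100% = receptor with peptide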
Target sequence (P03372 whole entry, looked up, the tested form may be a part): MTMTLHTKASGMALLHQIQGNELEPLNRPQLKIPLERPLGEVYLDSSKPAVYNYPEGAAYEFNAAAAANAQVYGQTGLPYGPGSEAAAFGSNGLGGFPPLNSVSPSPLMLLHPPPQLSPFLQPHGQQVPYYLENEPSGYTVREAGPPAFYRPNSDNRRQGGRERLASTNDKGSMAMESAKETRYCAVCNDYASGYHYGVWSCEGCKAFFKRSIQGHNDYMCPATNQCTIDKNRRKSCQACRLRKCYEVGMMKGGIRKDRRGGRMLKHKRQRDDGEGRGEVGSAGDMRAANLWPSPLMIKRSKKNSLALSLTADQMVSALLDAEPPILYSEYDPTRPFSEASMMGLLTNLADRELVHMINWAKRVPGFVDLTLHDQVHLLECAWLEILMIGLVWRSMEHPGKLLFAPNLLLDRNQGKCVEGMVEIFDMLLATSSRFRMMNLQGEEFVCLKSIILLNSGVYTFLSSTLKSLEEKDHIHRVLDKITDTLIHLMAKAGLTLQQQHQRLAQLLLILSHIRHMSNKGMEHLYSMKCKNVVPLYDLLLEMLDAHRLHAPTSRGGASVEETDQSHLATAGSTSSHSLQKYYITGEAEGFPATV
ERb coact inh: ER-beta (human) coactivator binding inhibition; TR-FRET ER-beta LBD / SRC1-Cy5 peptide binding; receptor agonist-loaded with 1 µM estradiol; Q92731; 1.3% of 86,000 active; inhibition, % at 25.6 µM;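 active = compounds whose percent inhibition of the receptor-coactivator binding signal exceeds about 50% in the single-dose screen, limit read from the data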;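 also: 0% = receptor plus peptide wells without compound and 100% = peptide-only wells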
PTK2B oligo ant: antagonists of human Pyk2 oligomerization. Q14289. Q293 cells, Pyk2 FERM NanoBiT luminescence; hits give low values. z-score (the deposit names both 25 µM and 10 µM). 0.83% of 99,000 active;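 active = Z-score of -3 or lower, scaled per plate to the spread of control and sample wells; inactive = z-score above -3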;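 also: negative z-score means lost luminescence so less FERM oligomerization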
SF-1 act: activators of human nuclear receptor SF-1. Q13285. CHO-K1 Gal4-SF-1 LBD luciferase reporter; % increase over DMSO SF-1-specific signal. activation, % at 10 µM. 1.9% of 65,000 active;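 active = activation above the mean activation of all tested compounds plus 3 SD, cut at about 50% in these data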
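Assay system: CHO-K1 cells co-transfected with Gal4 DBD–human SF-1 LBD, 5xGal4 luciferase reporter / Input: 4,000 cells per well / Incubation: 20 h compound exposure at 37 °C after 1 h cell settling / Detection: SteadyLite luciferase luminescence / Control set: DMSO negative control and −SF1 background wells / Replication: one test per compound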
RORa activator: activators of human nuclear receptor RORA; P35398; AID 560; 1.5% of 65,000 active; activation, % at 10 µM; CHO-K1 Gal4-RORA LBD luciferase reporter, luminescence; percent increase over mock-subtracted basal signal;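 active = activation above the mean of all tested compounds plus 3 SD, cut at about 49% in these data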;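 also: 0% = DMSO-treated RORA cells and 100% = added signal equal to DMSO minus mock-transfected cells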
ERa coact inh: ER-alpha (human) coactivator binding inhibition; P03372; TR-FRET ER-alpha LBD / SRC-1 peptide, estradiol-bound; inhibition, % at 25.6 µM; 1.7% of 86,000 active; AID 629; in the data active = inhibition above about 50%;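 also: 0% = receptor plus peptide control and 100% = peptide only without receptor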
The depositor's hits bear a star; [ ] = another dose, or the depositor's remark. Rows were chosen to be rich in hits. Some 4.8% of all compounds tested hit in one or more screens of this group.

Results for O=C1CC(c2ccco2)CC(O)=C1C=Nc1cc(Cl)ccc1O (configuration not stated) ?
ERa coact pot: 130; ERb coact inh: 48; PTK2B oligo ant: 0.14; SF-1 act: -2; RORa activator: 1; ERa coact inh: 52*

What do the screens show for `Cn1cnnc1SC(C(=O)Nc1cc(Cl)cc(Cl)c1)c1ccccc1` (configuration not stated)?
ERa coact pot: 92; ERb coact inh: -2; PTK2B oligo ant: -0.63; ERa coact inh: -1

How did COc1ccc(Nc2ncc(C(=O)N3CCN(Cc4ccccc4)CC3)c3ccccc23)cc1 do in these assays?
ERa coact pot: 91; ERb coact inh: -7; PTK2B oligo ant: -3.5*; ERa coact inh: 3

Results for COCCCNC(=O)/C=C/c1ccc(Cl)cc1Cl ?
PTK2B oligo ant: 0.67

Results for COC(=O)n1c(=O)oc2cc(S(=O)(=O)N3CCOCC3)ccc21 ?
ERa coact pot: 107; ERb coact inh: 1; PTK2B oligo ant: 0.47; SF-1 act: -13; RORa activator: 9; ERa coact inh: -2

What do the screens show for `CCOC(=O)c1cccc(NC(=O)c2cccs2)c1`?
ERa coact pot: 114; ERb coact inh: 79*; PTK2B oligo ant: -0.36; SF-1 act: 29; RORa activator: 27; ERa coact inh: -3

What do the screens show for `COc1ccc(S(=O)(=O)Nc2ccc(S(=O)(=O)Nc3nc(C)cc(C)n3)cc2)cc1OC`?
ERa coact pot: 106; ERb coact inh: -18; PTK2B oligo ant: 0.06; SF-1 act: 2; RORa activator: -14; ERa coact inh: -13

How did COc1ccc(Cn2c(C)nc3c(c2=O)c2nc4ccccc4nc2n3Cc2ccco2)cc1 do in these assays?
SF-1 act: -7; RORa activator: -2

What do the screens show for `CCCN1CCCc2cc(CN)ccc21`?
ERa coact pot: 59; ERb coact inh: 54*[fluorescence artefact?]; PTK2B oligo ant: -0.02; SF-1 act: -5; RORa activator: -9; ERa coact inh: 41

Results for Cc1cc(C)c(NC(=O)CSc2nc3ccc(NC(=O)CSc4nnnn4Cc4ccccc4)cc3s2)c(C)c1 ?
ERa coact pot: 114; ERb coact inh: 7; PTK2B oligo ant: 0.02; ERa coact inh: 67*

Results for COc1ccc(CCN2C(=O)CC(C(N)=O)SC2=Nc2ccccc2)cc1OC (configuration not stated) ?
ERa coact pot: 106; ERb coact inh: -5; PTK2B oligo ant: 0.39; SF-1 act: 5; RORa activator: 10; ERa coact inh: 0

How did CCc1ccc(CN2CCN(C(=O)c3cccc(OC)c3OC)CC2)cc1 do in these assays?
ERa coact pot: 101; ERb coact inh: -3; PTK2B oligo ant: -0.22; ERa coact inh: -5

Results for COCCNC(=S)NC12CC3CC(CC(C3)C1)C2 ?
ERa coact pot: 108; ERb coact inh: -18; PTK2B oligo ant: 0.77; ERa coact inh: -6

Results for CCc1nc(SCC(=O)N2CCCc3ccccc32)c2c(=O)n(C)c(=O)n(C)c2n1 ?
ERa coact pot: 82; ERb coact inh: 15; SF-1 act: -5; RORa activator: -6; ERa coact inh: 15

What do the screens show for `Cc1c(Cl)cccc1NC(=O)C1NC(=O)CC1c1ccccc1` (configuration not stated)?
ERa coact pot: 93; ERb coact inh: -3; ERa coact inh: 6

What do the screens show for `O=C(NNC(=O)c1cc(-c2ccc(Cl)cc2Cl)nc2ccccc12)Nc1ccccc1`?
PTK2B oligo ant: -3.5*

Results for CCN(CC)c1ncnc2c1ncn2Cc1c(Cl)cccc1Cl ?
ERa coact pot: 84; ERb coact inh: -10; PTK2B oligo ant: -3.1*; ERa coact inh: -11

How did CC1(C)CC(=O)C(C=Nc2ccc(O)cc2)=C(O)C1 do in these assays?
ERa coact pot: 111; ERb coact inh: 7; PTK2B oligo ant: -0.69; SF-1 act: 51*; RORa activator: 36; ERa coact inh: -1

Results for COc1ccc(-c2cc(C(=O)N3CCCCC3)no2)cc1OC ?
ERa coact pot: 125; ERb coact inh: -6; PTK2B oligo ant: -0.47; SF-1 act: 77*; RORa activator: 6; ERa coact inh: -10

What do the screens show for `COc1cc(SC)ccc1C(=O)Nc1ccccc1C#N`?
ERa coact pot: 130; ERb coact inh: 8; PTK2B oligo ant: -0.41; SF-1 act: 60*; RORa activator: 26; ERa coact inh: 13

What do the screens show for `CCC(=O)Nc1nonc1-c1nc2ccccc2n1Cc1ccccc1`?
ERa coact pot: 113; ERb coact inh: 3; PTK2B oligo ant: -0.05; SF-1 act: 16; RORa activator: 4; ERa coact inh: 19

What do the screens show for `CSc1ccc(Cl)c(C(=O)NCc2ccco2)c1`?
ERa coact pot: 106; ERb coact inh: 9; PTK2B oligo ant: -0.65; SF-1 act: -30; RORa activator: 5; ERa coact inh: 12

Results for CCOC(=O)c1snc(C(=O)NC2CCCCC2)c1N ?
ERa coact pot: 118; ERb coact inh: -5; PTK2B oligo ant: -0.05; SF-1 act: 106*; RORa activator: 57*; ERa coact inh: -5

How did O=C(Nc1nc(-c2ccc(S(=O)(=O)N3CCCC3)cc2)cs1)c1cccs1 do in these assays?
ERa coact pot: 324*[fluorescence artefact?]; ERb coact inh: -11; PTK2B oligo ant: -3.2*; SF-1 act: -5; RORa activator: 1; ERa coact inh: -31

What do the screens show for `Cn1c(CNC(=O)c2ccc(Cl)cc2)nnc1SCC(=O)Nc1sc2c(c1C#N)CCCC2`?
ERa coact pot: 250*; ERb coact inh: 34; PTK2B oligo ant: -0.25; ERa coact inh: 37

How did O=C(Nc1ccccc1NC(=O)c1ccco1)c1ccco1 do in these assays?
ERa coact pot: 92; ERb coact inh: -11; PTK2B oligo ant: -0.13; SF-1 act: -10; RORa activator: -20; ERa coact inh: -4

How did CCOC(=O)Nc1ccc2c(C)cc(=O)oc2c1 do in these assays?
ERa coact pot: 106; ERb coact inh: 3; PTK2B oligo ant: 0.02; SF-1 act: 56*; RORa activator: 53*; ERa coact inh: 6

What do the screens show for `Cc1ccc(NC(=O)CN2C(=O)S/C(=C/c3ccc(-c4cc(C(=O)O)ccc4C)o3)C2=O)cc1C`?
ERa coact pot: 237*[fluorescence artefact?]; ERb coact inh: 73*; PTK2B oligo ant: 0.6; ERa coact inh: 66*
